RAM network inh – blocks the yeast RAM network | 190,000 tested, 1.8% active | inhibition, % at 50 µM | S. cerevisiae dse1pr::URA3 reporter, 5-FOA growth OD615, 2 d; analog-sensitive cbk1-as2 kinase mutant strain;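 active means inhibition above a set limit, 3 SD over mean compound inhibition, cut at about 8.4% in these data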;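 further: inhibition rescues growth on 5-FOA so higher OD means more RAM inhibition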
ABCB1 block – inhibitors of human ABCB1 transporter, ABCG2 counter-screen. CCRF-Adr cells, JC-1 efflux, flow cytometry. AID 1326. inhibition, % at 6.6 µM. P08183. 190,000 tested, 0.067% active; in the data active means inhibition above about 40%;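 further: higher value means more JC-1 retained so stronger ABCB1 efflux block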
Target sequence (P08183 whole entry, looked up): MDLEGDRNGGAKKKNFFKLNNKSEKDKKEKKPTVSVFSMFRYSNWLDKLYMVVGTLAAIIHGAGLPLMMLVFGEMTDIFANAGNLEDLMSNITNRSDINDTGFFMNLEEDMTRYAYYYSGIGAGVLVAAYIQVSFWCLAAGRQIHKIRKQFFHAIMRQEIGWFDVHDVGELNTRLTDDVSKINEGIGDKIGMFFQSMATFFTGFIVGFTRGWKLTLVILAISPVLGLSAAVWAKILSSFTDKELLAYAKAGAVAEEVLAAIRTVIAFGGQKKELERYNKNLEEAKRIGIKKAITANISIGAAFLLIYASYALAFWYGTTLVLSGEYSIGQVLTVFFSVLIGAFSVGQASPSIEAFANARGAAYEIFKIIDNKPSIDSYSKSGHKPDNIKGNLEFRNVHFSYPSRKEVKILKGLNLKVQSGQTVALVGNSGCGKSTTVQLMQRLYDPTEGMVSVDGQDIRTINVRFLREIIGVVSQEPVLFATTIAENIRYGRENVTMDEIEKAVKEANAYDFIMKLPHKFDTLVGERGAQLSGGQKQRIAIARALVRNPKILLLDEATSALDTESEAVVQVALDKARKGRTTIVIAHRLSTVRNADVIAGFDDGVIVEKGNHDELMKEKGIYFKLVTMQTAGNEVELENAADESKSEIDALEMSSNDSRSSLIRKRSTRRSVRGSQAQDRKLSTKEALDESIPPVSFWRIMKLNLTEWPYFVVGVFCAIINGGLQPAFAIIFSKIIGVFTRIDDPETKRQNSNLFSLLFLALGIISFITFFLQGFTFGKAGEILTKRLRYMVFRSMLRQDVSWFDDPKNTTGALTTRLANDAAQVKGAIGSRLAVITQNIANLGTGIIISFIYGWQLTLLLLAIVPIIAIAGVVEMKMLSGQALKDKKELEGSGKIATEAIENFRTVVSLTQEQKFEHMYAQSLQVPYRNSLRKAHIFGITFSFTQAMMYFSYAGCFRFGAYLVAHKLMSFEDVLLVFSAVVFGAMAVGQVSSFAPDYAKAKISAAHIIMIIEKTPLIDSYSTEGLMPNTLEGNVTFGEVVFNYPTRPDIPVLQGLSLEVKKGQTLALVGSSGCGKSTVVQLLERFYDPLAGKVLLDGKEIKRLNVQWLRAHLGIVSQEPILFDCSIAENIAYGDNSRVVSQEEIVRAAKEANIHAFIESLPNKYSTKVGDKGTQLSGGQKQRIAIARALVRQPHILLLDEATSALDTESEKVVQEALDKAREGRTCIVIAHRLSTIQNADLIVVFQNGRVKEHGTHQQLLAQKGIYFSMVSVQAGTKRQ
Arbovirus anti – antivirals against arbovirus infection. arbovirus infection cell-based antiviral screen. AID 1251. inhibition, % at 10 µM. 200,000 tested, 0.37% active; in the data active means inhibition above about 30%
ABCG2 inh – inhibitors of human ABCG2 transporter, ABCB1 counter-screen; Q9UNQ0; IgMXP3 cells, JC-1 efflux, flow cytometry; inhibition, % at 6.6 µM; 190,000 tested, 0.1% active; AID 1325;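 active means inhibition above 80%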
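Test system: IgMXP3 cells (ABCG2) mixed with DDAO far-red-labelled CCRF-Adr cells (ABCB1). Reagent: JC-1 transporter substrate. Compound dosing: single test compound dose, 6.6 µM final. Times: 10 min compound exposure, 25 °C. Detection: flow cytometry of retained JC-1 fluorescence. Read-out basis: efflux inhibition in percent versus controls. Controls: nicardipine and DMSO wells.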
Large screens that a line does not name were inactive. Rows were chosen to be rich in hits. Some 2.3% of all compounds tested hit in one or more screens of this group.

Cc1ccccc1N(C)S(=O)(=O)c1ccc2[nH]cc(C(=O)NCC3CCCO3)c(=O)c2c1 (stereo not drawn)	none
COc1ccc(-c2noc(CCC(=O)N3CCN(c4cc(C)ccc4C)CC3)n2)cc1	none
CN(C)Cc1cnc2ccc(Cl)cn12	none
Cc1cc(C)n(CC(O)COCc2ccco2)n1 (stereo not drawn)	none
Clc1ccc(-c2cnc(Oc3ccccc3)nc2)cc1	none
Nc1nc(CSc2ccccc2)nc(N2CCCCC2)n1	none
COc1ccc(C(=O)NNC(=O)CCn2nnc(-c3ccc(C)cc3)n2)cc1OC	RAM network inh 9.2
CCOc1ccc(-n2c(C)cc(/C=C3/C(=N)N4C(=NC3=O)SN=C4S(C)(=O)=O)c2C)cc1	Arbovirus anti 42
Cc1ccc(S(=O)(=O)c2c(N)n(Cc3ccco3)c3nc4ccccc4nc23)cc1	none
COc1ccccc1-n1c(C)cc(/C=C2/C(=N)N3C(=NC2=O)SN=C3S(C)(=O)=O)c1C	Arbovirus anti 35
COc1ccc(N=C2S/C(=C\c3cccs3)C(=O)N2CC(C)C)cc1	none
O=c1[nH]n2c(=O)c3c([nH]c2c1N=Nc1cccc(C(F)(F)F)c1)CCCC3	Arbovirus anti 36.6
CCOc1cc(S(=O)(=O)n2cc(-c3ccc(F)cc3)c(N)n2)cc(OCC)c1OCC	RAM network inh 9.0
CCNC(=O)CC1C(=O)N(c2ccc(OC)cc2)C(=O)N1Cc1ccc(OC)cc1 (stereo not drawn)	none
CN(C)c1ccc(/C=C(\Cl)c2nc3ccccc3s2)cc1	RAM network inh 8.6
CCN(CC)S(=O)(=O)c1ccc(NC(=O)COC(=O)CNS(=O)(=O)/C=C/c2ccccc2)cc1	RAM network inh 8.4
O=C(CN(c1ccc2c(c1)OCCO2)S(=O)(=O)c1ccccc1)NCc1ccc(Cl)cc1	none
CC(C)N(Cc1nc(-c2ccccc2)no1)S(=O)(=O)c1ccccc1	none
O=C(/C=C/c1ccco1)Nc1ccc(-c2nc3ccccc3[nH]2)cc1	none
N/C(=N\OC(=O)COc1ccc2ccccc2c1Br)c1ccccn1	RAM network inh 9.1
CC1CCCC(NC(=O)COC(=O)CCc2ccccc2)C1C (stereo not drawn)	none
Cc1c(C(=O)NCCSCc2ccccc2)cccc1[N+](=O)[O-]	none
O=S(=O)(c1ccccc1)N(Cc1nc(-c2ccccc2)no1)C1CCCCC1	RAM network inh 9.2
CCc1nnc(NS(=O)(=O)c2ccc(N/C=C\C(=O)c3ccc4ccccc4c3)cc2)s1	Arbovirus anti 34.2
CCNC(=O)NC(=O)C(C)Sc1nc2cc(C(=O)OC)ccc2c(=O)n1-c1ccccc1 (stereo not drawn)	Arbovirus anti 43
Cc1noc(NS(=O)(=O)c2ccc(N)cc2)c1C	none
O=C(OCC#CCSc1nc2ccccc2o1)c1ccco1	none
CCCCCCCNC(=O)C1CC(=O)N(C)C(=Nc2ccc(OC)cc2)S1 (stereo not drawn)	RAM network inh 9.3
O=C(/C=C/c1ccc(O)c(O)c1)c1ccc(S(=O)(=O)N2CCCCCC2)cc1	RAM network inh 9.4
O=C(Cc1cccs1)Nc1cccc(-c2ccc3nncn3n2)c1	RAM network inh 8.5
O=C(c1ccco1)N(CCC(c1ccccc1)c1ccco1)Cc1ccccc1 (stereo not drawn)	RAM network inh 11.0
COc1cccc(C2=CC(c3ccc(C)cc3)n3ncnc3N2)c1 (stereo not drawn)	Arbovirus anti 65.8
COC(=O)c1ccc(CNC(=O)c2ccc(COc3ccccc3)cc2)cc1	none
CCOc1cc(C(=O)N(C)Cc2cc3ccccc3[nH]c2=O)cc(OCC)c1OCC	RAM network inh 8.8
COCCn1nnnc1C(c1ccc(C(F)(F)F)cc1)N1CCOCC1 (stereo not drawn)	none
Cc1ccc(N(C(=O)c2ccc(S(=O)(=O)N3CCOCC3)cc2)C2C=CS(=O)(=O)C2)cc1 (stereo not drawn)	none
COc1ccc(/C=N/Nc2ccc(C(=O)O)cc2)cc1Br	none
O=C(CSc1nnc(-c2ccccc2F)n1CCc1ccccc1)Nc1ccc2[nH]c(=O)[nH]c2c1	RAM network inh 9.0
CCc1ccc(NC(=O)C2(c3ccccc3)CC2(Cl)Cl)cc1 (stereo not drawn)	RAM network inh 8.5
CCC1=NN2C(=N)/C(=C\c3cccn3-c3ccc(Br)cc3)C(=O)N=C2S1	none
Nc1nc2ccccc2n1/N=C/c1ccc(-c2ccccc2)o1	Arbovirus anti 39.1
O=[N+]([O-])c1cc(S(=O)(=O)C(F)(F)F)ccc1Sc1nc2ccccc2s1	RAM network inh 8.5
COCc1cc(C)nc(SCC(=O)Oc2ccc(Cl)cc2)c1C#N	none
O=C(CSc1cccc[n+]1[O-])c1ccccc1Br	none
Cc1cc([N+](=O)[O-])ccc1N=Nc1c(N)[nH]n(-c2ccccc2)c1=O	RAM network inh 8.6
Cc1ccc2c(c1)c(C)c(C)n2CC(O)Cn1nc(C)c(Br)c1C (stereo not drawn)	none

Screening data (PubChem)
